Reference: ChEMBL document CHEMBL1130394 (J Med Chem, 1997)

Legend:
KB = assay: Inhibitory concentration that reduced the viability of KB cell population by 50%.; type: functional, cell-based; conditions: Homo sapiens
How it was run: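 KB cells in Eagle's MEM with 10% calf serum, 37 °C, humidified 5% CO2, seeded at 3 × 10³ cells/mL and cultured 24 h. Compounds added in triplicate at several concentrations, with compound-free control wells, for 3 days. Value is the concentration reducing cell count by 50%.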

HT-29 = assay: Inhibitory concentration that reduced the viability of HT 29 cell population by 50%.; type: functional, cell-based; conditions: Homo sapiens
DNA topoisomerase 1 = target: T1, DNA topoisomerase 1 (Homo sapiens, UniProt P11387); assay: Inhibit supercoil relaxation property of topoisomerase I.
T1 sequence (P11387 whole entry): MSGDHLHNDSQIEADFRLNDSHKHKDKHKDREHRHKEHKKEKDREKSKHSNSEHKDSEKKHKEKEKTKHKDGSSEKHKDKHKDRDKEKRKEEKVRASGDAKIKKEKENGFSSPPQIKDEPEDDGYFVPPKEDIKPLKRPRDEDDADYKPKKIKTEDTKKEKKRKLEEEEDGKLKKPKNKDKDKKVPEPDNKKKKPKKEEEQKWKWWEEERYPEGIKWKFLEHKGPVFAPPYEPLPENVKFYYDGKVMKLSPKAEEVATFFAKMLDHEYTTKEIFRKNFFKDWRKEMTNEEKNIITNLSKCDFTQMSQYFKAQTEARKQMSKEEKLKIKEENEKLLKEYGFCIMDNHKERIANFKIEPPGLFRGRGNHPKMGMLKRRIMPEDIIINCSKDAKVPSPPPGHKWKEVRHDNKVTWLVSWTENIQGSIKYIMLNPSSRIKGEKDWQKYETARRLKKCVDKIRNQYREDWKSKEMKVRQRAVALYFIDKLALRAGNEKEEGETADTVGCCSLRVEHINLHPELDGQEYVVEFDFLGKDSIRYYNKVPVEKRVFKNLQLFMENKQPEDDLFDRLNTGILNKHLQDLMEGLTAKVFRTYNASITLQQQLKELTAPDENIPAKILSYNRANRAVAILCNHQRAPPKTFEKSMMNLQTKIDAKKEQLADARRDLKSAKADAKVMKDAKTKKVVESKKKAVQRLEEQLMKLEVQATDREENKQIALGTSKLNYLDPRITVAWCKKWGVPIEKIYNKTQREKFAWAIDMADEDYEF
How it was run: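 Supercoiled pBR322 DNA (0.25 μg) incubated with topoisomerase I (0.5 unit) and ligand, 30 min at 37 °C. Then a further 30 min at 37 °C in SDS-containing loading buffer, agarose gel run overnight, and ethidium bromide staining. Supercoiled DNA remaining was quantified by laser densitometry of the photographic negative.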

SK-OV-3 = assay: Inhibitory concentration the viability of SKOV 3 cell population by 50%.; type: functional, cell-based; conditions: Homo sapiens
SK-VLB = assay: Inhibitory concentration that reduced the viability of SKVLB cell population by 50%.; type: functional, cell-based; conditions: Homo sapiens

CCC1(O)C(=O)OCc2c1cc1n(c2=O)Cc2cc3cc(OCCN)ccc3nc2-1 (centres undefined)
IC50 (KB): 0.175 µM

CCCC(=O)Nc1cn(COC)c(C(=O)NCCOc2ccc3nc4c(cc3c2)Cn2c-4cc3c(c2=O)COC(=O)C3(O)CC)n1 (centres undefined)
IC50 (HT-29): 6.9 µM
IC50 (DNA topoisomerase 1): 2.38 µM
IC50 (KB): 1 µM
IC50 (SK-OV-3): 1.3 µM
IC50 (SK-VLB): > 10 µM

CCCC(=O)Nc1cc(C(=O)NCCOc2ccc3nc4c(cc3c2)Cn2c-4cc3c(c2=O)COC(=O)C3(O)CC)n(COC)c1 (centres undefined)
IC50 (HT-29): 8.1 µM
IC50 (KB): 15.3 µM
IC50 (SK-OV-3): 5.1 µM
IC50 (SK-VLB): > 10 µM

CCC1(O)C(=O)OCc2c1cc1n(c2=O)Cc2cc3cc(OCC(=O)O)ccc3nc2-1 (centres undefined)
IC50 (HT-29): 2.8 µM
IC50 (DNA topoisomerase 1): 1.12 µM
IC50 (KB): 0.25 µM
IC50 (SK-OV-3): 1.2 µM
IC50 (SK-VLB): 2.1 µM

CCC1(O)C(=O)OCc2c1cc1n(c2=O)Cc2cc3cc(OCCNC(=O)c4cc(NC(=O)CCCN(C)C)cn4COC)ccc3nc2-1 (centres undefined)
IC50 (HT-29): 3.4 µM
IC50 (DNA topoisomerase 1): 2.6 µM
IC50 (KB): 5.68 µM
IC50 (SK-OV-3): 1.5 µM
IC50 (SK-VLB): 3.5 µM

CCCC(=O)Nc1ccc(C(=O)Nc2cc(C(=O)Nc3cc(C(=O)NCCOc4ccc5nc6c(cc5c4)Cn4c-6cc5c(c4=O)COC(=O)C5(O)CC)n(COC)c3)n(COC)c2)n1COC (racemic)
IC50 (HT-29): 7.1 µM
IC50 (KB): 5.09 µM
IC50 (SK-OV-3): 3.6 µM
IC50 (SK-VLB): > 10 µM

CCC1(O)C(=O)OCc2c1cc1n(c2=O)Cc2cc3cc(OCCNC(=O)c4cc(NC(=O)c5cc(NC(=O)c6ccc(NC(=O)CCCN(C)C)n6COC)cn5COC)cn4COC)ccc3nc2-1 (racemic)
IC50 (HT-29): > 10 µM
IC50 (DNA topoisomerase 1): 1.97 µM
IC50 (KB): 1 µM
IC50 (SK-OV-3): 9.7 µM
IC50 (SK-VLB): > 10 µM

CCCC(=O)Nc1cn(COC)c(C(=O)Nc2cn(COC)c(C(=O)NCCOc3ccc4nc5c(cc4c3)Cn3c-5cc4c(c3=O)COC(=O)C4(O)CC)n2)n1 (racemic)
IC50 (HT-29): 6 µM
IC50 (DNA topoisomerase 1): 2.42 µM
IC50 (KB): 3.08 µM
IC50 (SK-OV-3): 3.2 µM
IC50 (SK-VLB): > 10 µM

CCC1(O)C(=O)OCc2c1cc1n(c2=O)Cc2cc3cc(OCC(=O)ONc4cc(C(=O)Nc5cc(C(=O)Nc6cc(C(=O)NCCCN(C)C)n(COC)c6)n(COC)c5)n(COC)c4)ccc3nc2-1 (racemic)
IC50 (HT-29): > 10 µM
IC50 (DNA topoisomerase 1): 11.9 µM
IC50 (KB): 5.5 µM
IC50 (SK-OV-3): > 10 µM
IC50 (SK-VLB): > 10 µM

CCC1(O)C(=O)OCc2c1cc1n(c2=O)Cc2cc3cc(OCCNC(=O)c4cc(NC(=O)c5cc(NC(=O)CCCN(C)C)cn5COC)cn4COC)ccc3nc2-1 (racemic)
IC50 (HT-29): 6.2 µM
IC50 (DNA topoisomerase 1): 4.82 µM
IC50 (KB): 6.29 µM
IC50 (SK-OV-3): 4.3 µM
IC50 (SK-VLB): > 10 µM

CCC1(O)C(=O)OCc2c1cc1n(c2=O)Cc2cc3cc(OCC(=O)ONc4cc(C(=O)Nc5cc(C(=O)NCCCN(C)C)n(COC)c5)n(COC)c4)ccc3nc2-1 (racemic)
IC50 (HT-29): > 10 µM
IC50 (KB): 0.663 µM
IC50 (SK-OV-3): > 10 µM
IC50 (SK-VLB): > 10 µM

CCCC(=O)Nc1cc(C(=O)Nc2cc(C(=O)NCCOc3ccc4nc5c(cc4c3)Cn3c-5cc4c(c3=O)COC(=O)C4(O)CC)n(COC)c2)n(COC)c1 (racemic)
IC50 (HT-29): > 10 µM
IC50 (DNA topoisomerase 1): 16.6 µM
IC50 (KB): 3.25 µM
IC50 (SK-OV-3): > 10 µM
IC50 (SK-VLB): > 10 µM

CCC1(O)C(=O)OCc2c1cc1n(c2=O)Cc2cc3ccccc3nc2-1 (single isomer, unassigned) [CAMPTOTHECIN]
IC50 (HT-29): 0.0878 µM
IC50 (KB): 0.008 µM
IC50 (SK-OV-3): 0.051 µM
IC50 (SK-VLB): 0.053 µM

COc1cccc2c1C(=O)c1c(O)c3c(c(O)c1C2=O)C[C@@](O)(C(=O)CO)C[C@@H]3O[C@H]1C[C@H](N)[C@H](O)[C@H](C)O1 [DOXORUBICIN]
IC50 (HT-29): 0.28 µM
IC50 (KB): 0.015 µM
IC50 (SK-OV-3): 0.0251 µM
IC50 (SK-VLB): 6.54 µM

Cn1cc(NC(=O)c2cc(NC(=O)CNC(=N)N)cn2C)cc1C(=O)NCCC(=N)N [NETROPSIN]
IC50 (HT-29): 44.7 µM
IC50 (DNA topoisomerase 1): 62 µM
IC50 (KB): 47.1 µM
IC50 (SK-VLB): > 10 µM

Cn1cc(NC(=O)c2cc(NC(=O)c3cc(NC=O)cn3C)cn2C)cc1C(=O)NCCC(=N)N [STALLIMYCIN]
IC50 (HT-29): 54.7 µM
IC50 (DNA topoisomerase 1): 2.7 µM
IC50 (KB): 8.4 µM
IC50 (SK-VLB): > 10 µM
